From ChEMBL document CHEMBL2346664, “Synthesis, characterization and in vitro anticancer evaluation of novel 1,2,4-triazolin-3-one derivatives” (2013)

Legend:
Assay type in all cases: functional
T47D = test: Growth inhibition of human T47D cells assessed as cell growth at 10 '-6 M after 48 hrs by sulforhodamine B assay; conditions: read-out: Activity
KM12 = test: Growth inhibition of human KM12 cells assessed as growth inhibition at 10 uM after 48 hrs by sulforhodamine B assay; conditions: KM12, 48 h, read-out: GI
IGROV-1 [1] = test: Growth inhibition of human IGROV1 cells assessed as cell growth at 10 '-7 M after 48 hrs by sulforhodamine B assay; conditions: IGROV-1, 48 h, read-out: Activity
HL-60(TB) = test: Growth inhibition of human HL-60(TB) cells assessed as cell growth at 10 '-8 M after 48 hrs by sulforhodamine B assay; conditions: HL-60, 48 h, read-out: Activity
Outline: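 Five-dose NCI protocol with final concentrations of 0.01–100 µM and drug diluted from a DMSO stock (400× the top concentration) in medium with gentamicin. Cells were pre-incubated 24 h, then exposed 48 h at 37 °C. Suspension cells were fixed with 16% final TCA, SRB-stained and read at 515 nm. Percentage growth at each level was [(Ti−Tz)/(C−Tz)]×100, or [(Ti−Tz)/Tz]×100 when Ti < Tz.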

PC-3 = test: Growth inhibition of human PC3 cells assessed as cell growth at 10 '-5 M after 48 hrs by sulforhodamine B assay; conditions: PC-3, 48 h, read-out: Activity
SR = test: Growth inhibition of human SR cells after 48 hrs by sulforhodamine B assay
A549 = test: Growth inhibition of human A549 cells assessed as cell growth at 10 '-6 M after 48 hrs by sulforhodamine B assay; conditions: A549, 48 h, read-out: Activity
Outline: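 Percent growth at each of the five concentrations of the 48 h continuous-exposure NCI SRB screen. Drug stocks were in DMSO at 400× the top final concentration and diluted in medium with gentamicin. Growth was calculated as [(Ti-Tz)/(C-Tz)]×100 when Ti ≥ Tz, or [(Ti-Tz)/Tz]×100 when Ti < Tz. Tz plates were fixed at drug addition; untreated wells served as control. Absorbance was read at 515 nm.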

SNB-75 [2] = test: Growth inhibition of human SNB75 cells assessed as cell growth at 10 '-4 M after 48 hrs by sulforhodamine B assay; conditions: SNB-75, 48 h, read-out: Activity
LOX IMVI [3] = test: Growth inhibition of human LOXIMVI cells assessed as cell growth at 10 '-7 M after 48 hrs by sulforhodamine B assay; conditions: read-out: Activity
SF-539 = test: Growth inhibition of human SF539 cells assessed as cell growth at 10 '-5 M after 48 hrs by sulforhodamine B assay; conditions: SF-539, 48 h, read-out: Activity
NCI-H522 [4] = test: Growth inhibition of human NCI-H522 cells assessed as growth inhibition at 10 uM after 48 hrs by sulforhodamine B assay; conditions: NCI-H522, 48 h, read-out: GI
U-251 = test: Growth inhibition of human U251 cells assessed as cell growth at 10 '-8 M after 48 hrs by sulforhodamine B assay; conditions: U-251, 48 h, read-out: Activity
SK-MEL-5 = test: Growth inhibition of human SK-MEL-5 cells assessed as cell growth at 10 '-6 M after 48 hrs by sulforhodamine B assay; conditions: SK-MEL-5, 48 h, read-out: Activity
[5] = Growth inhibition of human NCI-ADR-RES cells assessed as growth inhibition at 10 uM after 48 hrs by sulforhodamine B assay; conditions: read-out: GI
SNB-75 [6] = test: Growth inhibition of human SNB75 cells assessed as growth inhibition at 10 uM after 48 hrs by sulforhodamine B assay; conditions: SNB-75, 48 h, read-out: GI
NCI-H522 [7] = test: Growth inhibition of human NCI-H522 cells after 48 hrs by sulforhodamine B assay; conditions: NCI-H522, 48 h
LOX IMVI [8] = test: Growth inhibition of human LOXIMVI cells assessed as cell growth at 10 '-8 M after 48 hrs by sulforhodamine B assay; conditions: read-out: Activity
IGROV-1 [9] = test: Growth inhibition of human IGROV1 cells assessed as cell growth at 10 '-4 M after 48 hrs by sulforhodamine B assay; conditions: IGROV-1, 48 h, read-out: Activity
SW-620 = test: Growth inhibition of human SW620 cells assessed as cell growth at 10 '-5 M after 48 hrs by sulforhodamine B assay; conditions: SW-620, 48 h, read-out: Activity
NCI-H522 [10] = test: Growth inhibition of human NCI-H522 cells assessed as cell growth at 10 '-4 M after 48 hrs by sulforhodamine B assay; conditions: NCI-H522, 48 h, read-out: Activity
RXF 393 = test: Growth inhibition of human RXF393 cells assessed as cell growth at 10 '-6 M after 48 hrs by sulforhodamine B assay; conditions: RXF 393, 48 h, read-out: Activity
SF-268 = test: Growth inhibition of human SF268 cells after 48 hrs by sulforhodamine B assay; conditions: SF-268, 48 h
[11] = Growth inhibition of human Hs 578T cells assessed as cell growth at 10 '-4 M after 48 hrs by sulforhodamine B assay; conditions: read-out: Activity
UO-31 = test: Growth inhibition of human UO31 cells assessed as cell growth at 10 '-8 M after 48 hrs by sulforhodamine B assay; conditions: UO-31, 48 h, read-out: Activity
NCI-H23 [12] = test: Growth inhibition of human NCI-H23 cells after 48 hrs by sulforhodamine B assay; conditions: NCI-H23, 48 h
Outline: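 NCI 60-cell-line five-dose screen. Cells were plated at 5,000–40,000/well by doubling time and grown 24 h at 37 °C, 5% CO2. Time-zero plates were TCA-fixed. Drug from DMSO stock was tested at 0.01, 0.1, 1, 10 and 100 µM final for 48 h continuous exposure. Read-out was SRB at 515 nm. GI50 is the concentration giving 50% reduction in net protein increase versus untreated control.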

SK-OV-3 = test: Growth inhibition of human SKOV3 cells assessed as cell growth at 10 '-8 M after 48 hrs by sulforhodamine B assay; conditions: SK-OV-3, 48 h, read-out: Activity
TK-10 = test: Growth inhibition of human TK10 cells assessed as cell growth at 10 '-7 M after 48 hrs by sulforhodamine B assay; conditions: TK-10, 48 h, read-out: Activity
MOLT-4 = test: Growth inhibition of human MOLT4 cells assessed as cell growth at 10 '-5 M after 48 hrs by sulforhodamine B assay; conditions: MOLT-4, 48 h, read-out: Activity
HCT-15 = test: Growth inhibition of human HCT15 cells assessed as cell growth at 10 '-7 M after 48 hrs by sulforhodamine B assay; conditions: HCT-15, 48 h, read-out: Activity
NCI-H23 [13] = test: Growth inhibition of human NCI-H23 cells assessed as cell growth at 10 '-7 M after 48 hrs by sulforhodamine B assay; conditions: NCI-H23, 48 h, read-out: Activity
[14] = read-out: LD50 (the source's name)

For `Cc1cc(=O)oc2cc(OCCn3c(C)nn(-c4ccc(Cl)cc4)c3=O)ccc12`, the growth at 1 µM (T47D) was 89%, the inhibition of growth at 10 µM (KM12) was 68.6% and the growth at 0.1 µM (IGROV-1 [1]) was 112%. The growth at 0.01 µM (HL-60(TB)) was 101%, the growth at 10 µM (PC-3) was 48% and the GI50 (SR) was 4.97 µM. For the same compound, the TGI (SR) was 6.67 µM, the CC50 (SR; [14]) was greater than 1 µM and the growth at 1 µM (A549) was 96%. The growth at 100 µM (SNB-75 [2]) was -25%, the growth at 0.1 µM (LOX IMVI [3]) was 88% and the growth at 10 µM (SF-539) was 25%. The inhibition of growth at 10 µM (NCI-H522 [4]) was 82.8%, the growth at 0.01 µM (U-251) was 98% and the growth at 1 µM (SK-MEL-5) was 47%. The inhibition of growth at 10 µM [5] was 75.3%, the inhibition of growth at 10 µM (SNB-75 [6]) was 79.6% and the GI50 (NCI-H522 [7]) was 3.85 µM. For the same compound, the TGI (NCI-H522 [7]) was 3.82 µM, the CC50 (NCI-H522 [7]; [14]) was greater than 1 µM and the growth at 0.01 µM (LOX IMVI [8]) was 96%. The growth at 100 µM (IGROV-1 [9]) was 41%, the growth at 10 µM (SW-620) was 16% and the growth at 100 µM (NCI-H522 [10]) was -22%. The growth at 1 µM (RXF 393) was 75%, the GI50 (SF-268) was 1.36 µM and the TGI (SF-268) was greater than 1 µM. The CC50 (SF-268; [14]) was greater than 1 µM, the growth at 100 µM [11] was 7% and the growth at 0.01 µM (UO-31) was 86%. It also gave a GI50 (NCI-H23 [12]) of 2.83 µM, a TGI (NCI-H23 [12]) greater than 1 µM and a CC50 (NCI-H23 [12]; [14]) greater than 1 µM. For the same compound, the growth at 0.01 µM (SK-OV-3) was 111%, the growth at 0.1 µM (TK-10) was 101% and the growth at 10 µM (MOLT-4) was 26%. It also gave a growth at 0.1 µM (HCT-15) of 95% and a growth at 0.1 µM (NCI-H23 [13]) of 91%.
